Source: PubChem BioAssay (The Scripps Research Institute Molecular Screening Center)
This is a sample that favours compounds with a hit; in the whole collection about 2.7% have one here.
OXTR agonist = agonists of human oxytocin receptor; activation, % at 3 µM; CHO-OTR cells, Fluo-8 calcium fluorescence; normalized: DMSO 0%, oxytocin 100%; actives 0.32% (n = 320,000);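 active = activation above the mean of all tested compounds plus 3 SD, cutoff set per screening run, cut at about 20% in these data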;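 also: peak over basal fluorescence ratio from a 100 s FLIPR kinetic read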
OX1R antag-1 = blocks the human orexin 1 receptor | OX1R-expressing cells, FRET antagonist read-out | actives 1.8% (n = 330,000) | inhibition, % at 6.6 µM | O43613; in the data active = inhibition mostly above about 38%, no sharp cut-off; inactive = mostly below about 40%;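 also: 0% = agonist challenge alone and 100% = reference antagonist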
Target sequence (O43613 whole entry, looked up): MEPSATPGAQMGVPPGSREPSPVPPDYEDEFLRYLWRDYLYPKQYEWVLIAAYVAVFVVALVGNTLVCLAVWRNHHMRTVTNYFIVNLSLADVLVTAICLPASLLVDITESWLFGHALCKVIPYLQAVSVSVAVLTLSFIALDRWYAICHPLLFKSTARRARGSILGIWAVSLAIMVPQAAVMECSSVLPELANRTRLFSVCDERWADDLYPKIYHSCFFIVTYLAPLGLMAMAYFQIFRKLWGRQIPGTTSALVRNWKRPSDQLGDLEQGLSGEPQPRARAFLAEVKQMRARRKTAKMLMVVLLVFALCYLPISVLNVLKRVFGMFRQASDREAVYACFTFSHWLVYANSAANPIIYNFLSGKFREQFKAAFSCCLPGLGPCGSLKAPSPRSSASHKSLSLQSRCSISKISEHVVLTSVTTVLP
OXTR potentiate = potentiates the human oxytocin receptor response | P30559 | CHO-OTR cells, Fluo-8 calcium fluorescence, potentiator mode; 0% = oxytocin EC15, 100% = EC100 | activation, % at 3 µM | actives 0.061% (n = 320,000) | AID 2445;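 active = activation above that plate's cutoff, the mean activation of tested compounds plus 3 SD, cut at about 6.6% in these data, passing the limit was not always enough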;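 also: 100% uses oxytocin at 75 nM as the full agonist control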
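Replication – single well per compound, singlicate · Assay system – CHO cell line stably expressing human OTR · Timing – 6 min pre-incubation, 100 s read · Measure – normalized max/min fluorescence ratio, % activation · Doses – 3.0 µM, one dose · Detection – Fluo-8 calcium dye fluorescence · Probe or stimulus – oxytocin near EC15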
CHO parental Ca = signal in parental CHO cells, OX1R antagonist counter-screen; parental CHO-K1, ATP-induced calcium, Fluo-8 fluorescence; inhibition, % at 5.6 µM; actives 0.63% (n = 330,000);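 active = inhibition above that plate's mean sample inhibition plus 3 SD, cut at about 26% in these data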;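 also: 0% = ATP-challenged DMSO wells and 100% = DMSO wells without ATP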
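Measured by: calcium-sensitive Fluo-8 fluorescence / Test system: CHO parental line / Controls: ATP-challenged DMSO wells low, unchallenged DMSO wells high / Measure: % inhibition / Compound: single nominal dose of 5.6 µM per compound / Replicates: single well per compound, no replicates / Reagent: ATP as calcium-mobilizing challenge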
V1aR counter = V1a receptor agonism, counter-screen for OXTR agonists | activation, % at 3 µM | CHO-V1R cells, Fluo-8 calcium fluorescence, agonist mode; 0% DMSO, 100% 3 nM vasopressin | actives 0.25% (n = 320,000) | P37288;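 active = activation above the mean activation of all tested compounds plus 3 SD, per screening run, cut at about 20% in these data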;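 also: signal is peak over basal fluorescence ratio across a 100 second FLIPR read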
OX1R antag-2 = antagonists of human orexin 1 receptor. O43613. CHO/OX1R cells, Fluo-8 calcium fluorescence, orexin A. actives 0.43% (n = 330,000). inhibition, % at 5 µM. AID 434989;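 active = inhibition above its plate's threshold, mean inhibition of all tested compounds on the plate plus 3 SD, cut at about 37% in these data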;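 also: 0% = orexin A challenge wells and 100% = SB-334867-A antagonist wells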
OX1R HTRF confirm = OX1R (human) antagonism, HTRF confirmed | shares compounds with OX1R antag-1 | OX1R-expressing cells, HTRF antagonist assay | inhibition, % at 6.6 µM | actives 49% (n = 1,800); in the data active = inhibition above about 55%;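 also: CHO cells expressing OX1R stimulated with orexin A at about EC80; 0% = agonist challenge alone and 100% = reference antagonist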
CHO-K1 HTRF cnt = signal in parental CHO-K1 cells, OX1R antagonist counter-screen; shares compounds with OX1R antag-1; HTRF counterscreen; inhibition, % at 6.6 µM; actives 48% (n = 1,800); in the data active = inhibition above about 17%;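 also: 0% = agonist challenge with vehicle and 100% = vehicle alone without agonist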
* marks the source's active call; other numbers are inactive results; . = not tested or not shown.

SMILES	OXTR agonist	OX1R antag-1	OXTR potentiate	CHO parental Ca	V1aR counter	OX1R antag-2	OX1R HTRF confirm	CHO-K1 HTRF cnt
Cc1ccc(/C=N\NC(=O)c2cc([N+](=O)[O-])cc([N+](=O)[O-])c2)o1	-1	65*	-11	-10	-1	-25	.	.
COc1ccccc1NC(=O)c1nn(-c2ccc(F)c(F)c2)ccc1=O	4	21	-9	4	0	-9	.	.
O=[N+]([O-])c1cccc(S(=O)(=O)NCC2CCCO2)c1 (stereo unspecified)	-1	58	-6	-8	2	-1	.	.
COc1cc2c(cc1NC(=O)CCCCCN1C(=O)CCC1=O)oc1ccccc12	1	80*	-3	-27	-1	26	84*	14
O=C1CCCC(O)=C1N=Nc1ccc(C(=O)O)cc1	0	86*	-3	-4	0	6	72*	64*
O=C(O)c1ccc(NNC(=S)Nc2cc(C(F)(F)F)ccc2Cl)cc1	0	8	-7	-12	-1	0	.	.
Cc1ccc(C(=O)Nn2cnnc2)cc1S(=O)(=O)N1CCOCC1	0	86*	0	-2	0	-5	13	-7
O=C1C(Cl)=C(NCCN2CCCCC2)C(=O)c2ccccc21	0	90*	-7	8	0	-11	68*	71*
O=C(c1ccc(NS(=O)(=O)c2ccccc2)cc1)N1CCOCC1	0	10	-8	-6	0	1	.	.
COc1cccc(-c2c(C(=O)N/N=C(\C)c3ccncc3)nnn2-c2nonc2N)c1	0	16	0	-10	3	-30	.	.
COc1cc2c(cc1OC)C(c1ccccc1)=NCC2	0	17	1	-4	0	-15	.	.
O=C1C2=C(c3ccccc31)[N+](=O)C1CCCCC1N2[O-] (stereo unspecified)	1	112*	-6	-2	0	-11	45	44*
O=C(Nc1ccc(F)cc1F)C1CCCN1S(=O)(=O)c1cccc2nsnc12 (stereo unspecified)	0	77*	-7	-7	0	4	59*	27*
C[C@H](CO)N1C[C@H](C)[C@@H](CN(C)S(=O)(=O)c2ccccc2)Oc2c(NS(=O)(=O)c3ccccc3)cccc2C1=O	1	6	-3	-24	0	-25	.	.
CCc1ccc(OCC(=O)Nc2ccc(S(=O)(=O)Nc3ccccn3)cc2)cc1	10	2	-10	6	11	-14	.	.
N#C/C(=N\Nc1ccc(F)cc1)C(=N)N1CCCCCC1	0	16	-17	-18	1	12	.	.
Cc1cccc(NC(=O)Nc2cccc(C#N)c2)n1	-2	91*	-3	-13	-1	-21	54	5
CC1CCN(CCNC(=O)CN(C)S(=O)(=O)c2cccc3nsnc23)CC1	-1	149*	-16	14	0	-8	22	29*
O=C(CCS(=O)(=O)c1cccc2nonc12)N1CCN(c2ccc(F)cc2)CC1	3	97*	-6	-3	0	-10	27	24*
Cc1nnc(NC(=O)c2sc3ccccc3c2Cl)s1	0	36	-10	-1	0	-27	.	.
O=[N+]([O-])c1ccc(S(=O)(=O)NCC2CCCO2)cc1 (stereo unspecified)	-1	81*	-1	-11	0	-18	46	47*
CC(C)(C)CC(=O)Nc1ccc(S(=O)(=O)NC2=NCCCCC2)cc1	2	6	-2	-8	0	-11	.	.
O=C(Nc1ccc(S(=O)(=O)Nc2ccccc2F)cc1)N1CCCCC1	3	20	-4	15	3	3	.	.
S=c1[nH]ncn1/N=C/c1cccs1	0	16	1	-2	-1	0	.	.
CCOC(=O)c1sc(C)c2c1NC1(CCCCCC1)NC2=O	0	19	-14	-21	-1	-30	.	.
SMILES	OXTR agonist	OX1R antag-1	OXTR potentiate	CHO parental Ca	V1aR counter	OX1R antag-2	OX1R HTRF confirm	CHO-K1 HTRF cnt
COc1cc(C(=O)O)nc2ccc([N+](=O)[O-])cc12	2	88*	-10	-12	1	-11	60*	98*
C/C(=N\OCC(=O)NC(C)C)c1cccs1	1	5	-19	13	3	-15	.	.
N#Cc1cc2c(=O)n3ccccc3nc2n(Cc2ccco2)c1=NC(=O)c1ccco1	0	77*	-14	-11	0	-16	47	42*
Cn1nnnc1NCc1cccc(Cl)c1	1	4	6	5	1	-4	.	.
O=C(O)CCSc1nc2ccccc2n1CCOc1ccccc1	1	4	-2	-2	1	-11	.	.
CN(C)c1ccc(/C=N/Nc2nncc3ccccc23)cc1	-2	50	-5	-22	0	-5	.	.
O=[N+]([O-])c1c(NCCO)cc(N2CCC3(CC2)OCCO3)c2nonc12	0	170*	-15	0	0	4	46	82*
COc1ccccc1C(C(=O)NC1CCCC1)N(C(=O)c1csnn1)C1CC1 (stereo unspecified)	0	9	-8	-24	1	-28	.	.
CN1CCc2c(sc(NC(=O)c3ccc([N+](=O)[O-])o3)c2C(N)=O)C1	0	90*	5	1	-1	-3	40	31*
O=C(NC1CCCCC1)C1CC(=O)N(c2cccc([N+](=O)[O-])c2)C1 (stereo unspecified)	0	88*	-7	10	0	1	35	7
COCCNC(=O)C(c1ccc(O)cc1)N(Cc1ccccc1)C(=O)CCC(=O)Nc1ccccn1 (stereo unspecified)	0	15	-7	-4	0	0	.	.
Cc1ccc(C)c(NC(=O)c2cc([N+](=O)[O-])cc([N+](=O)[O-])c2)c1	-2	80*	1	-8	4	-17	38	41*
O=C(c1ccccc1NS(=O)(=O)c1cccc([N+](=O)[O-])c1)N1CCCC1	0	78*	-13	-11	-1	0	20	7
O=[N+]([O-])c1cccc(-c2nc(-c3ccncc3)no2)c1	-1	113*	-10	0	-1	5	36	42*
COc1ccc(NC(=O)CCNS(=O)(=O)c2cccc3nsnc23)cc1OC	-1	84*	-8	-1	1	-4	30	25*
